Reference: ChEMBL document CHEMBL1151764, “Search for inhibitors of bacterial and human protein kinases among derivatives of diazepines[1,4] annelated with maleimide and indole cycles” (J Med Chem, 2008)
One block for each compound: values may come before it.

Experiments:
Streptomyces coelicolor [1] = assay: Inhibition of aph8 phosphorylation in Streptomyces coelicolor cell lysate assessed as [32Pi] incorporation into aph8 at 500 nM by microplate scintillation counter relative to control; parameters: scale not given: the % may be the effect or the level left
How it was run: (§1)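 Radiometric in vitro assay of actinobacterial protein kinases. Kinases incubated under standard conditions with [γ-³²P]ATP and aphVIII as substrate, with or without modulators or inhibitors. Read-out was incorporation of the γ-phosphoryl residue into aphVIII.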

[2] = target: Cyclin-dependent kinase 4/cyclin D1 (Homo sapiens, UniProt P11802); assay: Inhibition of human CDK4/CycD1; type: protein-complex assay
Sequence of Cyclin-dependent kinase 4/cyclin D1 (P11802 whole entry): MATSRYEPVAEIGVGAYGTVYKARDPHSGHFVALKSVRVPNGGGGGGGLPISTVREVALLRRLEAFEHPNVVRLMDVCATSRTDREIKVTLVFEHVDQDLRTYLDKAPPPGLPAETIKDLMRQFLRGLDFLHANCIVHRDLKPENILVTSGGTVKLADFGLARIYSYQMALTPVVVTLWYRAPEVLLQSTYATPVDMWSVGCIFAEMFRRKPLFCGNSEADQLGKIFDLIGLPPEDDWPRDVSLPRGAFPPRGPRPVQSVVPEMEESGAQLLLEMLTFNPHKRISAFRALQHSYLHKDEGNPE
Sequence of Cyclin-dependent kinase 4/cyclin D1 (P24385 whole entry, further chain): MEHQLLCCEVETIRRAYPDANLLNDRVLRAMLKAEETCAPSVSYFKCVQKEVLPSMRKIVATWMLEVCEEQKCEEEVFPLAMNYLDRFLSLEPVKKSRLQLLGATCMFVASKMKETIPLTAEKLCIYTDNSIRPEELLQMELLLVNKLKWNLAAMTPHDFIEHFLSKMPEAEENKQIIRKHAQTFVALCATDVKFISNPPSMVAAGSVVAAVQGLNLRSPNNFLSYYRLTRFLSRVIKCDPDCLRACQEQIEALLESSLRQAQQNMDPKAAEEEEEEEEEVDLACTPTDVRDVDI

Streptomyces coelicolor [3] = assay: Inhibition of aph8-induced kanamycin phosphorylation in Streptomyces coelicolor cell lysate assessed as [32Pi] incorporation into kanamycin at 10 uM by microplate scintillation counter relative to control; parameters: scale not given: the % may be the effect or the level left
Streptomyces lividans [4] = assay: Inhibition of aph8 positive Streptomyces lividans at 5 uM after 20 hrs by paper disk method; type: functional; conditions: read-out: IZ
How it was run: (§2)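 Test culture was Streptomyces lividans carrying plasmid pSU23 with the aphVIII gene, whose kanamycin-inactivating activity depends on Ser/Thr kinase phosphorylation. Paper disks (7 mm) held kanamycin (5 µg/disk) plus test compound at subtoxic amounts, about half the minimal growth-inhibitory dose. Disks went on plates of log-phase cells at 28 °C for 20 h. Read-out was lysis zone diameter.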

Streptomyces lividans [5] = assay: Inhibition of aph8 positive Streptomyces lividans at 10 uM after 20 hrs by paper disk method; type: functional; conditions: read-out: IZ; how it was run: as §2
Streptomyces lividans [6] = assay: Inhibition of aph8 positive Streptomyces lividans at 20 uM after 20 hrs by paper disk method; type: functional; conditions: read-out: IZ; how it was run: as §2
Streptomyces lividans [7] = assay: Inhibition of aph8 positive Streptomyces lividans at 40 uM after 20 hrs by paper disk method; type: functional; conditions: read-out: IZ; how it was run: as §2
Streptomyces lividans [8] = assay: Inhibition of aph8 positive Streptomyces lividans at 80 uM after 20 hrs by paper disk method; type: functional; conditions: read-out: IZ; how it was run: as §2
Streptomyces coelicolor [9] = assay: Inhibition of Ca(2+)/Calmodulin-dependent aph8 phosphorylation in Streptomyces coelicolor cell lysate assessed as [32Pi] incorporation into aph8 at 500 nM by microplate scintillation counter relative to control; parameters: scale not given: the % may be the effect or the level left; how it was run: as §1
[10] = target: Cyclin-dependent kinase 2 (Homo sapiens, UniProt P24941); assay: Inhibition of human CDK2/CycA
Streptomyces coelicolor [11] = assay: Inhibition of Ca(2+))/phosphatidylserine/diacylglycerol-dependent aph8 phosphorylation in Streptomyces coelicolor cell lysate assessed as [32Pi] incorporation into aph8 at 500 nM by microplate scintillation counter relative to control; parameters: scale not given: the % may be the effect or the level left; how it was run: as §1
Streptomyces lividans [12] = assay: Inhibition of aph8 positive Streptomyces lividans at 25 uM after 20 hrs by paper disk method; type: functional; conditions: read-out: IZ; how it was run: as §2
Streptomyces lividans [13] = assay: Inhibition of aph8 positive Streptomyces lividans at 50 uM after 20 hrs by paper disk method; type: functional; conditions: read-out: IZ; how it was run: as §2
Streptomyces lividans [14] = assay: Inhibition of aph8 positive Streptomyces lividans at 100 uM after 20 hrs by paper disk method; type: functional; conditions: read-out: IZ; how it was run: as §2

SMILES: O=C(O)CN(CCOCCOCCN(CC(=O)O)CC(=O)O)CC(=O)O
- Activity (Streptomyces coelicolor [1]): 94%

SMILES: CN([C@@H](Cc1ccc(OS(=O)(=O)c2cccc3cnccc23)cc1)C(=O)N1CCN(c2ccccc2)CC1)S(=O)(=O)c1cccc2cnccc12
- Activity (Streptomyces coelicolor [9]): 113%

SMILES: COc1ccc(S(=O)(=O)Nc2ccccc2CN(C)C/C=C/c2ccc(Cl)cc2)cc1
- Activity (Streptomyces coelicolor [9]): 352%

SMILES: CN1C(=O)C(c2c[nH]c3ccccc23)=C(c2c[nH]c3ccccc23)C1=O
- Activity (Streptomyces coelicolor [11]): 206%
- Activity (Streptomyces coelicolor [3]): 89%

Second part, led by results:

- IC50 [2]: 6.9 µM
SMILES: C=CCNC(=N)SCCCN1C(=O)C2=C(C1=O)n1ccc3cccc(c31)C1Cc3ccccc3N21 (centres undefined)

- Activity (Streptomyces coelicolor [3]): 94%
SMILES: CCN(CC)CCCN1C(=O)C2=C(C1=O)n1ccc3cccc(c31)C1Cc3ccccc3N21 (centres undefined)
- zone of inhibition at 5 µM (Streptomyces lividans [4]): 0 mm
- zone of inhibition at 10 µM (Streptomyces lividans [5]): 0 mm
- zone of inhibition at 20 µM (Streptomyces lividans [6]): 7.5 mm
- zone of inhibition at 40 µM (Streptomyces lividans [7]): 9 mm
- zone of inhibition at 80 µM (Streptomyces lividans [8]): 11 mm

- IC50 [10]: 7.7 µM
SMILES: O=C1C2=C(C(=O)N1CCCSC1=NCCN1)n1ccc3cccc(c31)C1Cc3ccccc3N21 (centres undefined)

- Activity (Streptomyces coelicolor [3]): 92%
SMILES: CCN(CC)Cc1cn2c3c(cccc13)C1Cc3ccccc3N1C1=C2C(=O)NC1=O (centres undefined)
- zone of inhibition at 5 µM (Streptomyces lividans [4]): 0 mm
- zone of inhibition at 10 µM (Streptomyces lividans [5]): 0 mm
- zone of inhibition at 25 µM (Streptomyces lividans [12]): 7.5 mm
- zone of inhibition at 50 µM (Streptomyces lividans [13]): 9 mm
- zone of inhibition at 100 µM (Streptomyces lividans [14]): 12 mm
